Active and inactive are the calls of the source. The rule behind the calls is not given here.
Key:
[1] = species: Danio rerio; experiment: Antiangiogenic activity in transgenic Tg(fli1:GFP) zebra fish embryo assessed as reduction in angiogenic sprouts at 20 uM measured at 48 hrs postfertilization by fluorescence microscopy; format: functional, organism-based
Method in brief: (§1)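 Tg:Fli1-GFP embryos selected at 12 hpf, 30 per well, 28.5 °C in E3 medium, exposed to compound (20 μM); chorions broken at 24 hpf; at 48 hpf ISVs and angiogenic sprouts counted by fluorescence microscopy. Sorafenib (1 μM) positive control; mean, SD; one-way ANOVA with Tukey post hoc test.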

[2] = tested on: SK-MEL; experiment: Cytotoxicity against human SK-MEL cells assessed as reduction in cell viability measured after 48 hrs by MTT assay; format: functional, cell-based
Method in brief: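 MTT assay: SK-MEL-1 cells (DMEM, 10% FBS, 37 °C, 5% CO2) seeded 10⁴/well for 24 h, then exposed to a range of concentrations for 48 h; MTT added for 4 h at 37 °C, formazan dissolved in DMSO, absorbance 570 nm. IC50 as mean ± SD, three independent experiments.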

[3] = Toxicity in zebra fish larvae assessed as pericardial edema at 100 uM measured at 48 hpf by stereomicroscopic analysis; parameters: species or system Danio rerio; conditions: zebrafish, 48 h
Method in brief: (§2)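 Zebrafish larvae at 48 hpf, kept at 28.5 °C in E3 medium, treated with compound; survival and pathological changes (e.g. pericardial edema) checked by stereomicroscope every 12 h.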

[4] = Toxicity in zebra fish larvae assessed as curved tail at 100 uM measured at 48 hpf by stereomicroscopic analysis; parameters: species or system Danio rerio; conditions: zebrafish, 48 h; method in brief: as §2
[5] = species: Danio rerio; experiment: Antiangiogenic activity in transgenic Tg(fli1:GFP) zebra fish embryo assessed as reduction in intersegmental blood vessels at 20 uM measured at 48 hrs postfertilization by fluorescence microscopy; format: functional, organism-based; method in brief: as §1
[6] = Toxicity in zebra fish larvae assessed as death at 100 uM measured at 48 hpf by stereomicroscopic analysis; parameters: species or system Danio rerio; conditions: zebrafish, 48 h; method in brief: as §2
[7] = Toxicity in zebra fish larvae at 100 uM measured at 48 hpf by stereomicroscopic analysis; parameters: species or system Danio rerio; conditions: zebrafish, 48 h; method in brief: as §2
[8] = tested on: SK-MEL; experiment: Induction of apoptosis in human SK-MEL cells assessed as increase in cleaved PARP level at 0.2 to 0.8 uM incubated for 48 hrs by Western blot analysis; format: functional, cell-based; conditions: dose 0.2-0.8 µM
Method in brief: (§3)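 SK-MEL-1 cells seeded 3 × 10⁵/well for 24 h, treated 48 h; lysed in RIPA buffer with protease and phosphatase inhibitors 15 min at 4 °C; 20 μg protein by SDS-PAGE, PVDF transfer, PARP immunoblot with ECL detection; β-actin loading control. Sorafenib (10 μM) positive control.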

[9] = target: Vascular endothelial growth factor receptor 2 (Danio rerio) (UniProt Q5GIT4); experiment: Inhibition of VEGFR2 mediated angiogenesis in transgenic Tg(flk1:GFP) zebra fish embryo at 20 uM measured at 48 hrs postfertilization by fluorescence microscopy
Vascular endothelial growth factor receptor 2 (Danio rerio), sequence (Q5GIT4 whole entry): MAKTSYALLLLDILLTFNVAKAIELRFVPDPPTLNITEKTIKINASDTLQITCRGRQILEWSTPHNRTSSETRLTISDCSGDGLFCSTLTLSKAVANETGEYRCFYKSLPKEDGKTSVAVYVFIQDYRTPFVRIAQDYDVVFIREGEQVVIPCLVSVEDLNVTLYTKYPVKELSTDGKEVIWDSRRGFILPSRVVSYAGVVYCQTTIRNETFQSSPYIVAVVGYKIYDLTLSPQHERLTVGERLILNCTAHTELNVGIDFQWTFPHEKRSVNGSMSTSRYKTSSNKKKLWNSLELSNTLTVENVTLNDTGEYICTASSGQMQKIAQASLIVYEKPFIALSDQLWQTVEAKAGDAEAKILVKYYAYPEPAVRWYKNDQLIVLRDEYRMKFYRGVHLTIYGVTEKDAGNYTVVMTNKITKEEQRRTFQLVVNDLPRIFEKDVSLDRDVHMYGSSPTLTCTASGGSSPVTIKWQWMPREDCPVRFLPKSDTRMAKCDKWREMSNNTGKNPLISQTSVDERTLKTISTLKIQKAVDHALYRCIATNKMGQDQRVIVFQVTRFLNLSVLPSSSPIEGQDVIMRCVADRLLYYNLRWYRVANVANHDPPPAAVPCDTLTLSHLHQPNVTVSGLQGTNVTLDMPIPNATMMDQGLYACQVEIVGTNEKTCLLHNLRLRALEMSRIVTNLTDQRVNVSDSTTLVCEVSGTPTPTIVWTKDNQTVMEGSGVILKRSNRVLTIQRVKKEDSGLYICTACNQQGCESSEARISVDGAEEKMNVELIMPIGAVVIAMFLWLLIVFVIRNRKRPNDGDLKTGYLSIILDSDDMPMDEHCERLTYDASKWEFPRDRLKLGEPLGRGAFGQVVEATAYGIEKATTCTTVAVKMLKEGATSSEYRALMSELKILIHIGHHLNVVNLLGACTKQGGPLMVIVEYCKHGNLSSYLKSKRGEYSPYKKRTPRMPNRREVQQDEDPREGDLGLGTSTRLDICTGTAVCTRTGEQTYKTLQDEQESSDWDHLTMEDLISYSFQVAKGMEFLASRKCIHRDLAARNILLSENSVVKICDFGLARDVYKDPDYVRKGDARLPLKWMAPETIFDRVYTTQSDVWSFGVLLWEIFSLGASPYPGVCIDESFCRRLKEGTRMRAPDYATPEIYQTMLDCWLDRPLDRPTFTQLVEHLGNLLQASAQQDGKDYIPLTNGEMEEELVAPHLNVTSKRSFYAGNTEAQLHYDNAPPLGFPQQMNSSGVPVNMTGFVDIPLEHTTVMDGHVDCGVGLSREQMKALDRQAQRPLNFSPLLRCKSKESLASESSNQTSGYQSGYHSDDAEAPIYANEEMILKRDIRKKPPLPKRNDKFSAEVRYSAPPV
Method in brief: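 Tg:Flk1-GFP (VEGFR2 reporter) embryos treated from 12 hpf at 20 μM, 28.5 °C in E3 medium; chorions removed at 24 hpf; ISV and sprout numbers counted at 48 hpf under fluorescence microscope. Sorafenib (1 μM) positive control; one-way ANOVA, Tukey post hoc test.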

[10] = tested on: SK-MEL; experiment: Anti-melanoma activity against human SK-MEL cells xenografted in yolk of zebra fish at 0.5 uM measured after 48 hrs by CM-Dil staining based fluorescence microscopic analysis; format: functional, cell-based
Method in brief: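 SK-MEL-1 cells were prestained with CM-DiI (2 μM) and microinjected into the superficial yolk near the perivitelline space of 2 dpf zebrafish. Embryos were kept in E3 medium, treated for 48 h at 28.5 °C, then immobilized. CM-DiI fluorescence was imaged by fluorescence microscopy alongside bright field, and the melanoma area was outlined.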

[11] = tested on: SK-MEL; experiment: Induction of apoptosis in human SK-MEL cells assessed as increase in cleaved PARP level at 10 uM incubated for 48 hrs by Western blot analysis; format: functional, cell-based
Method in brief: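 SK-MEL-1 cells (DMEM, 10% FBS, 37 °C, 5% CO2) were seeded at 3 × 10⁵/well for 24 h, then treated for 48 h. They were lysed in RIPA buffer with PMSF, orthovanadate, DTT and phosphatase inhibitor for 15 min at 4 °C, and protein was quantified by BCA. 20 μg was run on SDS-PAGE and blotted to PVDF, with primary antibody overnight at 4 °C and secondary 1 h at room temperature. Detection was by ECL, with β-actin as loading control.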

[12] = tested on: SK-MEL; experiment: Induction of apoptosis in human SK-MEL cells assessed as increase in cleaved PARP level at 0.1 to 0.5 uM incubated for 48 hrs by Western blot analysis; format: functional, cell-based; conditions: dose 0.1-0.5 µM; method in brief: as §3
[13] = tested on: SK-MEL; experiment: Anti-melanoma activity against human SK-MEL cells xenografted in yolk of zebra fish at 10 uM measured after 48 hrs by CM-Dil staining based fluorescence microscopic analysis; format: functional, cell-based
Method in brief: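 SK-MEL-1 cells prelabelled with CM-DiI (2 μM) microinjected into superficial yolk near perivitelline space of 2 dpf zebrafish embryos; treated 48 h at 28.5 °C; CM-DiI fluorescence of tumour mass imaged by fluorescence microscopy in immobilized fish. Sorafenib (0.5 μM) positive control.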

[14] = tested on: SK-MEL; experiment: Induction of apoptosis in human SK-MEL cells assessed as increase in cleaved PARP level at 0.5 to 1 uM incubated for 48 hrs by Western blot analysis; format: functional, cell-based; conditions: dose 0.5-1 µM; method in brief: as §3

Compound	Activity [1]	IC50 [2]	Activity [3]	Activity [4]	Activity [5]	Activity [6]	Activity [7]	also measured
C[C@]12CC[C@@H]3C4=C(C[C@H]3[C@@]1(O)CC[C@@H]2c1ccc(=O)oc1)C(=O)C=CCC4	inactive	3300 nM	Toxic	Toxic	inactive	Toxic	–	–
C[C@]12CC[C@H]3[C@@H](CC[C@]4(O)C[C@@H](O)CC[C@]34C(=O)O)[C@@]1(O)CC[C@@H]2c1ccc(=O)oc1	inactive	290 nM	–	–	inactive	–	Non-Toxic	–
C[C@]12CC[C@H]3[C@@H](CC[C@]4(O)C[C@@H](O)CC[C@]34C=O)[C@@]1(O)CC[C@@H]2c1ccc(=O)oc1	Active	96 nM	Toxic	–	Active	–	–	Activity [8]: inactive; Activity [9]: inactive
C[C@]12CC[C@H](O)C[C@@]1(O)CC[C@@H]1[C@@H]2CC[C@]2(C)[C@@H](c3ccc(=O)oc3)[C@@H](O)C[C@]12O	inactive	700 nM	–	–	inactive	–	Non-Toxic	–
CNC(=O)c1cc(Oc2ccc(NC(=O)Nc3ccc(Cl)c(C(F)(F)F)c3)cc2)ccn1 [SORAFENIB]	–	10000 nM	–	–	–	–	–	Activity [10]: Active; Activity [11]: inactive
C[C@]12CC[C@@H]3[C@H]4CC[C@H](O)C[C@@]4(O)CC[C@H]3[C@]13O[C@@H]3C[C@@H]2c1ccc(=O)oc1	inactive	3600 nM	Toxic	Toxic	inactive	Toxic	–	–
C[C@]12CC[C@@H]3[C@H]4CC[C@H](O)C[C@@]4(O)CC[C@H]3[C@@]1(O)CC[C@@H]2c1ccc(=O)oc1	–	280 nM	–	–	–	–	–	–
C[C@]12CC[C@H](O)C[C@@]1(O)CC[C@@H]1[C@@H]2CC[C@]2(C)[C@@H](c3ccc(=O)oc3)CC[C@]12O [TELOCINOBUFAGIN]	inactive	50 nM	Toxic	Toxic	inactive	Toxic	–	Activity [12]: Active; Activity [13]: Active
C[C@]12CC[C@H]3[C@@H](CC[C@]4(O)C[C@@H](O)CC[C@]34O)[C@@]1(O)CC[C@@H]2c1ccc(=O)oc1	Active	910 nM	–	–	Active	–	Non-Toxic	Activity [9]: inactive; Activity [14]: inactive
